In ChEMBL document CHEMBL4014344, “Discovery of the Soluble Guanylate Cyclase Stimulator Vericiguat (BAY 1021189) for the Treatment of Chronic Heart Failure” (J Med Chem, 2017):

What was measured:
[1] = target: T1, Guanylate cyclase soluble subunit alpha-1 (Rattus norvegicus) (UniProt P19686); test: Stimulation of rat recombinant sGCalpha1 subunit expressed in CHO cells using alpha-[32P]GTP as substrate assessed as >=3 fold increase in [32P]cGMP formation after 10 mins by radioimmunoassay; assay type: cell-based
T1 sequence (whole entry): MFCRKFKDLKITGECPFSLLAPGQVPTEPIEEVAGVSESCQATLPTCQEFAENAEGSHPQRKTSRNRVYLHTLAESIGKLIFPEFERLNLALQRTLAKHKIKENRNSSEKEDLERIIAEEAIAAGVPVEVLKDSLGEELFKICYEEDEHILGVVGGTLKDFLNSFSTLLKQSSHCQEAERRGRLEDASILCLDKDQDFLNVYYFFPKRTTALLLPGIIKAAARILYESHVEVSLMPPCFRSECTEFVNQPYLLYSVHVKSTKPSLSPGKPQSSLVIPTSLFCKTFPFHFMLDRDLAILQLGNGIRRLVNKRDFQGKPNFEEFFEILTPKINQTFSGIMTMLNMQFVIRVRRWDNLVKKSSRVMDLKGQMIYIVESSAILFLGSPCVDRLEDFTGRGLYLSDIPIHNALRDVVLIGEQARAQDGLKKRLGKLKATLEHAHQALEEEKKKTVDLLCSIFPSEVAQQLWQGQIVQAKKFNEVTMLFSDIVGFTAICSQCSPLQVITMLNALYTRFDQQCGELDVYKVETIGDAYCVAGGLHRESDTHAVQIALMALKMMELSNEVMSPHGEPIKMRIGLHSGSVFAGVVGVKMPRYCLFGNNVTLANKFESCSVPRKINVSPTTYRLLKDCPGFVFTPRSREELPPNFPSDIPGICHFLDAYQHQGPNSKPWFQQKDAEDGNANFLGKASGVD

[2] = Clearance in rat hepatocytes at 1 uM up to 90 mins by LC-MS/MS analysis; assay type: ADME, cell-based, Hepatocyte
Summary of the method: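 Rat hepatocytes at 1 × 10^6 viable cells/mL (trypan blue-corrected) in Williams' medium E, 1 μM substrate, MeCN ≤1%, 37 °C, pH 7.4. Sampled at 2−90 min, quenched with MeCN, analysed by LC-MS/MS.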

[3] = Apparent permeability across apical to basolateral side in human Caco2 cells at 2 uM after 2 hrs by LC-MS analysis; assay type: ADME, cell-based; settings: Caco-2
Summary of the method: (§1)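 Caco-2 cells grown 14−16 d on inserts. Compound dissolved in DMSO and diluted to final 2 μM in HBSS with glucose (19.9 mM) and HEPES (9.8 mM). Added apically (A−B) or basolaterally, incubated 2 h at 37 °C. Both compartments analysed by LC-MS to calculate Papp. Efflux ratio = Papp B−A/Papp A−B. Lucifer yellow monolayer integrity check.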

[4] = Efflux ratio of apparent permeability in human Caco2 cells; assay type: ADME, cell-based; settings: Caco-2; summary of the method: as §1
[5] = Volume of distribution at steady state in iv dosed Wistar rat after 24 hrs by LC-MS analysis; assay type: ADME, organism-based; settings: in vivo, read-out: Vdss
Summary of the method: (§2)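 Male Wistar rats and female beagle dogs. iv in plasma/DMSO (rat) or H2O/PEG 400/EtOH (dog). Oral gavage in H2O/PEG 400/EtOH for both. Rats jugular-catheterised ≥1 d before dosing. Usually >10 blood samples, at least two after 24 h. Plasma quantified by LC-MS with internal standard. CL, t1/2, Vss and F calculated from plasma curves. Blood clearance via blood/plasma ratio (20 min blood incubation).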

[6] = Volume of distribution at steady state in iv dosed Beagle dog after 24 hrs by LC-MS analysis; assay type: ADME, organism-based, Canis lupus familiaris; settings: in vivo, read-out: Vdss; summary of the method: as §2
[7] = Clearance in iv dosed Wistar rat blood after 24 hrs by LC-MS analysis; assay type: ADME, organism-based; settings: whole blood; summary of the method: as §2
[8] = Clearance in iv dosed Beagle dog blood after 24 hrs by LC-MS analysis; assay type: ADME, organism-based, Canis lupus familiaris; settings: whole blood; summary of the method: as §2
[9] = Terminal half life in iv dosed Wistar rat blood after 24 hrs by LC-MS analysis; assay type: ADME, organism-based; settings: whole blood, read-out: beta t1/2 (converted); summary of the method: as §2
[10] = Terminal half life in iv dosed Beagle dog blood after 24 hrs by LC-MS analysis; assay type: ADME, organism-based, Canis lupus familiaris; settings: whole blood, read-out: beta t1/2 (converted); summary of the method: as §2
[11] = Oral bioavailability in Wistar rat administered via oral gavage after 24 hrs by LC-MS analysis; assay type: ADME, organism-based; settings: in vivo; summary of the method: as §2
[12] = Oral bioavailability in Beagle dog administered via oral gavage after 24 hrs by LC-MS analysis; assay type: ADME, organism-based, Canis lupus familiaris; settings: in vivo; summary of the method: as §2
Saphenous artery [13] = test: Vasorelaxant activity in normal Chinchilla rabbit saphenous artery ring administered at the beginning of the last resting period of 28 mins; assay type: functional; settings: Oryctolagus cuniculus
Saphenous artery [14] = test: Vasorelaxant activity in nirate-tolerant Chinchilla rabbit saphenous artery ring administered at the beginning of the last resting period of 28 mins in presence of sorbide dinitrate; assay type: functional; settings: Oryctolagus cuniculus
[15] = Plasma clearance in iv dosed Beagle dog after 24 hrs by LC-MS analysis; assay type: ADME, organism-based, Canis lupus familiaris
Summary of the method: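 Female beagle dogs were dosed iv in an H2O/PEG 400/EtOH formulation. Blood was collected into heparinized tubes, and plasma was obtained by centrifugation at 1000g and stored at −20 °C if needed. Drug was quantified by LC-MS (selected ion monitoring or high-resolution) against an internal standard. Clearance was calculated from the plasma concentration–time course.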

`Nc1nc(-c2nn(Cc3ccccc3F)c3ncccc23)nc(N)c1N1C[C@H](C(F)(F)F)OC1=O` showed an MEC [1] of 0.2 µM.

In the case of `Nc1nc(-c2nn(Cc3ccccc3F)c3ncccc23)nc(N)c1N1CCOC1=O`, the MEC [1] is reported as 0.3 µM and the CLhep predicted at 1 µM [2] is reported as 6.67 mL/min/kg.

With `COC(=O)N(Cc1ccc(F)cc1)c1c(N)nc(-c2nn(Cc3ccccc3F)c3ncccc23)nc1N` the MEC [1] was 0.7 µM and the CLhep predicted at 1 µM [2] was 40 mL/min/kg.

With `Nc1nc(-c2nn(Cc3ccccc3F)c3ncccc23)nc(N)c1NC(=O)OC1CCC1` the MEC [1] was 0.2 µM, the CLhep predicted at 1 µM [2] was 23.3 mL/min/kg and the Papp A→B at 2 h, 2 µM [3] was 2.3 ×10⁻⁶ cm/s. It also gave an efflux ratio [4] of 25.

With `Nc1nc(-c2nn(Cc3ccccc3F)c3ncccc23)nc(N)c1NC(=O)OCC1CC1` the MEC [1] was 0.2 µM and the CLhep predicted at 1 µM [2] was 23.3 mL/min/kg.

`COC(=O)N(CC(F)(F)F)c1c(N)nc(-c2nn(Cc3ccccc3F)c3ncccc23)nc1N` showed an MEC [1] of 0.1 µM and a CLhep predicted at 1 µM [2] of 15 mL/min/kg.

With `CCN(C(=O)OC)c1c(N)nc(-c2nn(Cc3ccccc3F)c3ncccc23)nc1N` the MEC [1] was 0.2 µM and the CLhep predicted at 1 µM [2] was 11.7 mL/min/kg.

With `COC(=O)N(Cc1ccccc1F)c1c(N)nc(-c2nn(Cc3ccccc3F)c3ncccc23)nc1N` the MEC [1] was 0.1 µM and the CLhep predicted at 1 µM [2] was 53.3 mL/min/kg.

`COC(=O)Nc1c(N)nc(-n2nc(Cc3ccccc3F)c3ncc(F)cc32)nc1N` showed an MEC [1] of 0.5 µM, a CLhep predicted at 1 µM [2] of 1.67 mL/min/kg and a Vd [5] of 0.5 L/kg. It also gave a Vd [6] of 1 L/kg, a clearance [7] of 5 mL/min/kg and a clearance [8] of 3.33 mL/min/kg. For the same molecule, the half-life [9] was 1.5 h, the half-life [10] was 4.1 h and the bioavailability [11] was 26%. It also gave a bioavailability [12] of 56%.

For `CC1(C)CN(c2c(N)nc(-c3nn(Cc4ccccc4F)c4ncccc34)nc2N)C(=O)O1`, the MEC [1] was 0.2 µM and the CLhep predicted at 1 µM [2] was 21.7 mL/min/kg.

`COC(=O)Nc1c(N)nc(-c2nc(Cc3ccccc3F)c3ncccn23)nc1N` showed an MEC [1] of 1.7 µM and a clearance [7] of 30 mL/min/kg.

For `Nc1nc(-c2nn(Cc3ccccc3F)c3ncccc23)nc(N)c1N1C[C@@H](C(F)(F)F)OC1=O`, the MEC [1] was 0.03 µM and the CLhep predicted at 1 µM [2] was 26.7 mL/min/kg.

Work on `Nc1nc(-c2nn(Cc3ccccc3F)c3ncccc23)nc(N)c1NC(=O)OCC(F)(F)F` yielded an MEC [1] of 0.2 µM and a CLhep predicted at 1 µM [2] of 35 mL/min/kg.

`O=[N+]([O-])OCC(CO[N+](=O)[O-])O[N+](=O)[O-]` [NITROGLYCERIN] gave an IC50 (Saphenous artery [13]) of 1.9 nM and an IC50 (Saphenous artery [14]) of 9.6 nM.

For `COC(=O)N(Cc1cccc(F)c1)c1c(N)nc(-c2nn(Cc3ccccc3F)c3ncccc23)nc1N`, the MEC [1] was 0.2 µM and the CLhep predicted at 1 µM [2] was 53.3 mL/min/kg.

`Nc1nc(-c2nn(Cc3ccccc3F)c3ncccc23)nc(N)c1NC(=O)OC1COC1` showed an MEC [1] of 2.3 µM, a CLhep predicted at 1 µM [2] of 1.67 mL/min/kg and a Papp A→B at 2 h, 2 µM [3] of 0.2 ×10⁻⁶ cm/s. The efflux ratio [4] was 74.

`CC(C)OC(=O)Nc1c(N)nc(-c2nn(Cc3ccccc3F)c3ncccc23)nc1N` showed an MEC [1] of 0.8 µM and a CLhep predicted at 1 µM [2] of 15 mL/min/kg.

Molecule `COC(=O)Nc1c(N)nc(-c2nn(Cc3ccccc3F)c3ncccc23)nc1N` has an MEC [1] of 0.3 µM, a CLhep predicted at 1 µM [2] of 1.67 mL/min/kg and a Papp A→B at 2 h, 2 µM [3] of 7.9 ×10⁻⁶ cm/s. It also gave an efflux ratio [4] of 5.

`COC(=O)Nc1c(N)nc(-c2nc(Cc3ccccc3F)n3ncccc23)nc1N` showed a clearance [15] of 15 mL/min/kg, an MEC [1] of 0.7 µM and a CLhep predicted at 1 µM [2] of under 1.67 mL/min/kg. For the same molecule, the Vd [5] was 0.3 L/kg, the Vd [6] was 2 L/kg and the clearance [7] was 15 mL/min/kg. The half-life [9] was 0.5 h, the half-life [10] was 1.8 h and the bioavailability [11] was 37%.

`COC(=O)Nc1c(N)nc(-c2nn(Cc3ccccc3F)c3nnccc23)nc1N` gave an MEC [1] of 2 µM, a CLhep predicted at 1 µM [2] of under 1.67 mL/min/kg and a clearance [7] of 63.3 mL/min/kg.

For `COC(=O)N(C)c1c(N)nc(-c2nn(Cc3ccccc3F)c3ncccc23)nc1N` [RIOCIGUAT], the clearance [15] was 5 mL/min/kg, the MEC [1] was 0.03 µM and the CLhep predicted at 1 µM [2] was 3.33 mL/min/kg. The Vd [5] was 1.2 L/kg, the Vd [6] was 0.7 L/kg and the clearance [7] was 21.7 mL/min/kg. It also gave a half-life [9] of 1.4 h, a half-life [10] of 2.4 h and a bioavailability [11] of 46%. For the same molecule, the bioavailability [12] was 79%.

In the case of `COC(=O)N(CCO)c1c(N)nc(-c2nn(Cc3ccccc3F)c3ncccc23)nc1N`, the MEC [1] is reported as 0.3 µM and the CLhep predicted at 1 µM [2] is reported as 61.7 mL/min/kg.

Molecule `COC(=O)Nc1c(N)nc(-n2nc(Cc3ccccc3F)c3ncccc32)nc1N` has an MEC [1] of 1.2 µM, a CLhep predicted at 1 µM [2] of under 1.67 mL/min/kg and a clearance [7] of 16.7 mL/min/kg.

With `COC(=O)N(CC(F)F)c1c(N)nc(-c2nn(Cc3ccccc3F)c3ncccc23)nc1N` the MEC [1] was 0.1 µM and the CLhep predicted at 1 µM [2] was 6.67 mL/min/kg.
